{
  "source": "ChEMBL document CHEMBL2062386",
  "about": "“Discovery of LFF571: an investigational agent for Clostridium difficile infection” (J Med Chem, 2012)",
  "key": {"Escherichia coli [1]": {"test_system": "Escherichia coli", "experiment": "Inhibition of protein synthesis in Escherichia coli S30 extract at 2 uM after 75 mins by luciferase based luminescence assay relative to GE2270A", "type": "functional"}, "Escherichia coli [2]": {"test_system": "Escherichia coli", "experiment": "Inhibition of protein synthesis in Escherichia coli S30 extract after 75 mins by luciferase based luminescence assay relative to GE2270A", "type": "functional, organism-based"}, "[3]": {"experiment": "Binding affinity to Escherichia coli GDPNP-labelled EF-Tu by surface plasmon resonance analysis"}, "Enterococcus faecium": {"test_system": "Enterococcus faecium", "experiment": "Antibacterial activity against Enterococcus faecium 7130724 by broth microdilution method", "type": "functional"}, "Streptococcus pyogenes": {"test_system": "Streptococcus pyogenes", "experiment": "Antibacterial activity against Streptococcus pyogenes ATCC BAA-595 by broth microdilution method", "type": "functional", "method_in_brief": "(§1)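 Broth microdilution MICs were run per CLSI M07-A8 (2009). The strain panel included C. difficile ATCC 43255, E. faecalis ATCC 29212 and S. pyogenes ATCC BAA-595.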"}, "Enterococcus faecalis": {"test_system": "Enterococcus faecalis", "experiment": "Antibacterial activity against Enterococcus faecalis ATCC 29212 by broth microdilution method", "type": "functional", "method_in_brief": "as §1"}, "Staphylococcus aureus": {"test_system": "Staphylococcus aureus", "experiment": "Antibacterial activity against Staphylococcus aureus A4.018 by broth microdilution method", "type": "functional"}, "[4]": {"experiment": "Antibacterial activity against Clostridium difficile ATCC 43255 by broth microdilution method", "type": "functional", "conditions": "Clostridioides difficile", "method_in_brief": "as §1"}},
  "data": [
    {"smiles": "CNC(=O)C[C@@H]1NC(=O)c2csc(n2)-c2ccc(-c3nc(C4=N[C@H](C(=O)N5CCC[C@H]5C(N)=O)CO4)cs3)nc2-c2csc(n2)-c2csc(n2)[C@H]([C@@H](O)c2ccccc2)NC(=O)CNC(=O)c2nc(sc2COC)[C@H](C(C)C)NC(=O)c2nc1sc2C", "values": [
      {"measurement": "inhibition at 2 µM", "setting": "Escherichia coli [1]", "value": 30, "unit": "%"},
      {"measurement": "IC50", "setting": "Escherichia coli [2]", "value": 2, "unit": "µM"},
      {"measurement": "Kd", "setting": "[3]", "value": 0.003, "unit": "µM"},
      {"measurement": "MIC", "setting": "Enterococcus faecium", "value": 0.25, "unit": "µg/mL"},
      {"measurement": "MIC", "setting": "Streptococcus pyogenes", "value": 1, "unit": "µg/mL"},
      {"measurement": "MIC", "setting": "Enterococcus faecalis", "value": 0.5, "unit": "µg/mL"},
      {"measurement": "MIC", "setting": "Staphylococcus aureus", "value": 0.25, "unit": "µg/mL"},
      {"measurement": "MIC", "setting": "[4]", "value": 0.015, "unit": "µg/mL"}
    ]}
  ]
}
